Results from ChEMBL document CHEMBL1147285, “A mammalian cell agar-diffusion assay for the detection of toxic compounds” (J Nat Prod, 1989).
Active and inactive are the calls of the source. The calls are words filed in the database; no cut-off is given here. Numbered stars: 1 amine (or outer) side, 2 acyl side, 3 side chain; on linkers, the order of the positions; unused ones are H or OH. Bridge positions count the residues as written; N and C are the ends. Square brackets hold non-standard residues; d marks the D form. Peptide text beside a SMILES is read from it. I, II: the chains in the order shown. Actinocin(1to9) = Cc1c2oc3c(C)ccc(C(=O)[*:2])c3nc-2c(C(=O)[*:1])c(N)c1=O; NMeV = CN[C@H](C(=O)O)C(C)C; Sar = CNCC(=O)O

Legend:
P388 [1] = assay: Antiproliferative activity against mouse P388 cells after 48 hrs by MTT assay; assay type: functional, cell-based; conditions: P388, 48 h
Procedure, shortened: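 Uncloned P-388 in RPMI 1640 + 10% horse serum, gentamicin 50 µg/ml; 200-µl cultures at 1 X 10' cells/ml with or without drug, 48 h exposure. MTT (5 mg/ml in medium, 75 µl) added for 90 min, formazan read at 570 nm; absorbance normalized to untreated wells; IC50 by linear regression of logit-transformed data.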

P388 [2] = assay: Antiproliferative activity against mouse P388 cells at 0.1 ug after 48 hrs by two-layer agar-diffusion method; assay type: functional; conditions: for zone of inhibition at 0.1 µg/disc: read-out: IZ
Procedure, shortened: (§1)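 Compound (0.01-10 µg) spotted on Si gel pieces, air-dried, placed face down on 1.5% Noble agar in PBS-growth medium (20:80) for 60 min diffusion. After removal, cells (2 X 10^6/ml) in 0.3% low-temperature agarose overlaid; 48 h incubation. Cytotoxic zones shown by MTT (5 mg/ml in growth medium) over agarose; absence of zone scored as not detected.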

P388 [3] = assay: Antiproliferative activity against mouse P388 cells at 0.01 ug after 48 hrs by two-layer agar-diffusion method; assay type: functional; conditions: for zone of inhibition at 0.01 µg/disc: read-out: IZ; procedure, shortened: as §1
HT-29 [4] = assay: Antiproliferative activity against human HT-29 cells at 0.1 ug after 48 hrs by two-layer agar-diffusion method; assay type: functional; conditions: for zone of inhibition at 0.1 µg/disc: read-out: IZ; procedure, shortened: as §1
HT-29 [5] = assay: Antiproliferative activity against human HT-29 cells at 0.01 ug after 48 hrs by two-layer agar-diffusion method; assay type: functional; conditions: for zone of inhibition at 0.01 µg/disc: read-out: IZ; procedure, shortened: as §1
HT-29 [6] = assay: Antiproliferative activity against human HT-29 cells after 96 hrs by MTT assay; assay type: functional, cell-based; conditions: HT-29, 96 h
P388 [7] = assay: Antiproliferative activity against mouse P388 cells at 1 ug after 48 hrs by two-layer agar-diffusion method; assay type: functional; conditions: read-out: IZ; procedure, shortened: as §1
HT-29 [8] = assay: Antiproliferative activity against human HT-29 cells at 1 ug after 48 hrs by two-layer agar-diffusion method; assay type: functional; conditions: for zone of inhibition at 1 µg/disc: read-out: IZ; procedure, shortened: as §1
HT-29 [9] = assay: Antiproliferative activity against human HT-29 cells at 10 ug after 48 hrs by two-layer agar-diffusion method; assay type: functional, cell-based; procedure, shortened: as §1

| SMILES | IC50 (P388 [1]) [nM] | zone of inhibition at 0.1 µg/disc (P388 [2]) [mm] | zone of inhibition at 0.01 µg/disc (P388 [3]) [mm] | zone of inhibition at 0.1 µg/disc (HT-29 [4]) [mm] | Activity (HT-29 [5]) | IC50 (HT-29 [6]) [nM] | zone of inhibition at 1 µg/disc (P388 [7]) [mm] | zone of inhibition at 1 µg/disc (HT-29 [8]) [mm] | Activity (P388 [3]) | Activity (HT-29 [4]) | Activity (HT-29 [9]) | Activity (HT-29 [8]) | Activity (P388 [2]) | zone of inhibition at 0.01 µg/disc (HT-29 [5]) [mm] |
| --- | --- | --- | --- | --- | --- | --- | --- | --- | --- | --- | --- | --- | --- | --- |
| CC[C@]1(O)C[C@H]2CN(CCc3c([nH]c4ccccc34)[C@@](C(=O)OC)(c3cc4c(cc3OC)N(C=O)[C@H]3[C@@](O)(C(=O)OC)[C@H](OC(C)=O)[C@]5(CC)C=CCN6CC[C@]43[C@@H]65)C2)C1 [VINCRISTINE] | 1.2 | 32.5 | 12.5 | 15 | inactive | 7 | > 40 | 30 |  |  |  |  |  |  |
| Nc1ncn([C@@H]2O[C@H](CO)[C@@H](O)[C@H]2O)c(=O)n1 [AZACITIDINE] | 5000 | 12.5 |  |  | inactive | 3800 | 30 | 20 | inactive | inactive |  |  |  |  |
| CO[C@@]12[C@H](COC(N)=O)C3=C(C(=O)C(C)=C(N)C3=O)N1C[C@@H]1N[C@@H]12 [MITOMYCIN] | 3000 | 5 |  |  | inactive | 99 | 25 | 10 | inactive | inactive |  |  |  |  |
| Nc1nc2[nH]cnc2c(=S)[nH]1 [THIOGUANINE] | 300 | > 40 | > 40 |  | inactive | 1240 | > 40 |  |  | inactive | inactive | inactive |  |  |
| Nc1ccn([C@@H]2O[C@H](CO)[C@@H](O)[C@@H]2O)c(=O)n1 [CYTARABINE] | 1230 | 20 | 10 |  | inactive | 66 | > 40 |  |  | inactive | inactive | inactive |  |  |
| Cc1c2oc3c(C)ccc(C(=O)N[C@@H]4C(=O)N[C@H](C(C)C)C(=O)N5CCC[C@H]5C(=O)N(C)CC(=O)N(C)[C@@H](C(C)C)C(=O)O[C@@H]4C)c3nc-2c(C(=O)N[C@@H]2C(=O)N[C@H](C(C)C)C(=O)N3CCC[C@H]3C(=O)N(C)CC(=O)N(C)[C@@H](C(C)C)C(=O)O[C@@H]2C)c(N)c1=O [DACTINOMYCIN] (I: T[dV]P[Sar][NMeV] / II: T[dV]P[Sar][NMeV]; ester I:1-I:C, II:1-II:C; linker I:N-II:N via Actinocin(1to9)) | 0.2 |  |  |  | inactive | 223 | 5 |  | inactive | inactive | inactive | inactive | inactive |  |
| O=c1[nH]cc(F)c(=O)[nH]1 [FLUOROURACIL] | 609 | 15 |  |  | inactive | 690 | > 40 |  | inactive | inactive | inactive | inactive |  |  |
| CN(Cc1cnc2nc(N)nc(N)c2n1)c1ccc(C(=O)N[C@@H](CCC(=O)O)C(=O)O)cc1 [METHOTREXATE] | 66 | 27.5 |  |  | inactive | 4400 | 40 |  | inactive | inactive | inactive | inactive |  |  |
| COc1cc(NS(C)(=O)=O)ccc1Nc1c2ccccc2nc2ccccc12 [AMSACRINE] | 229 | 10 |  |  | inactive | 559 | 20 |  | inactive | inactive | inactive | inactive |  |  |
| COc1cccc2c1C(=O)c1c(O)c3c(c(O)c1C2=O)C[C@@](O)(C(=O)CO)C[C@@H]3O[C@H]1C[C@H](N)[C@H](O)[C@H](C)O1 [DOXORUBICIN] | 74 | 17.5 | 5 |  | inactive | 37 | 25 | 5 |  | inactive |  |  |  |  |
| COc1cccc2c1C(=O)c1c(O)c3c(c(O)c1C2=O)C[C@@](O)(C(C)=O)C[C@@H]3O[C@H]1C[C@H](N)[C@H](O)[C@H](C)O1 [DAUNORUBICIN] | 28 | 12.5 | 10 |  | inactive | 133 | 20 | 5 |  | inactive |  |  |  |  |
| COc1cc([C@@H]2c3cc4c(cc3[C@H](O)[C@H]3COC(=O)[C@H]23)OCO4)cc(OC)c1OC [PODOFILOX] | 5.9 | 32.5 | 12.5 | > 40 |  | 11 | 40 | > 40 |  |  |  |  |  | 25 |
| CC[C@]1(O)C[C@@H]2CN(CCc3c([nH]c4ccccc34)[C@@](C(=O)OC)(c3cc4c(cc3OC)N(C)[C@H]3[C@@](O)(C(=O)OC)[C@H](OC(C)=O)[C@]5(CC)C=CCN6CC[C@]43[C@@H]65)C2)C1 [VINBLASTINE] | 0.7 | 32.5 | 12.5 | 25 |  | 4 | > 40 | 40 |  |  |  |  |  | 10 |
| CC[C@H]1CN2CCc3cc(OC)c(OC)cc3[C@@H]2C[C@@H]1C[C@H]1NCCc2cc(OC)c(OC)cc21 [EMETINE] | 7 | 40 | 20 | 25 | inactive | 33 | > 40 | 35 |  |  |  |  |  |  |
| CO[C@H](C(=O)[C@@H](O)[C@@H](C)O)[C@@H]1Cc2cc3cc(O[C@H]4C[C@@H](O[C@@H]5C[C@@H](O)[C@H](O)[C@@H](C)O5)[C@H](O)[C@@H](C)O4)c(C)c(O)c3c(O)c2C(=O)[C@H]1O[C@H]1C[C@@H](O[C@@H]2C[C@@H](O)[C@@H](O[C@@H]3C[C@](C)(O)[C@H](O)[C@@H](C)O3)[C@@H](C)O2)[C@H](O)[C@@H](C)O1 [PLICAMYCIN] | 111 | 15 |  | 15 | inactive | 33 | 30 | 25 | inactive |  |  |  |  |  |
| COc1cc2c(c(OC)c1OC)-c1ccc(OC)c(=O)cc1[C@@H](NC(C)=O)CC2 [COLCHICINE] | 24 | 40 | 17.5 | 40 |  |  | > 40 | > 40 |  |  |  |  |  | 25 |
